From PMC8892239 (EFSA Journal, 2022)
In brackets after ≈: the same amount, converted by molar mass.

How the values were obtained:
[1] = Antioxidant efficacy, storage of complete feed for chickens for fattening
Adsorption coefficient = format: physicochemical
Summary of the method: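 Koc estimated under GLP per OECD 121 from the HPLC retention time of the test compound. Runs were done at pH 6.5 and at pH 2.5 because the compound ionises at soil-relevant pH.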

[2] = Antioxidant efficacy, storage of complete feed for sows; settings: for peroxide value after 3 months of storage: basal feed 47.3 meq O2/kg fat
Eisenia andrei = experiment: Earthworm reproduction test, OECD 222; format: in vivo; settings: 56 days, nominal
Summary of the method: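 GLP 56-day Eisenia andrei test per OECD 222. Eight nominal soil levels were used: 16, 29, 53, 95, 171, 309, 556 and 1,000 mg/kg soil DW. A solvent control was included. Four replicates per treatment, eight for the solvent control, 10 worms per replicate. Reproduction, mortality and growth were scored.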

[3] = Oxygen bomb method, feed for sows
dairy cows = experiment: 36-day feeding study with lactating cows; format: in vivo, Holstein cows; settings: up to 10× the maximum recommended level, fed for 36 days
[4] = Residues of EQ and metabolites/TPs in cattle tissues; format: in vivo; settings: for concentration at 42 days: Holstein, bovine, oral, 50 mg EQ/kg complete feed; for residue in muscle, highest value: LOQs as above
[5] = Residues of EQ and metabolites/TPs in laying hen tissues and eggs; format: in vivo, laying hens; settings: liquid egg, control (0 mg EQ/kg feed); LOQ 2 µg/kg whole egg
Summary of the method: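 Liver, kidney, muscle and skin/fat were taken from eight hens per group after 56 days of feeding. Twelve eggs per treatment were collected: four per day on three consecutive days at the end of the study. EQ, EQDM, EQI, DHEQ, DEQ and metabolites A–C were measured. LOQs: EQ 0.5 (muscle) to 2 (other tissues) µg/kg; EQDM 0.5–1 µg/kg; EQI 1.5 µg/kg; DHEQ 0.5 µg/kg; whole egg 2 µg/kg per analyte.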

[6] = test system: Skeletonema pseudocostatum; experiment: Marine algal growth inhibition test, ISO 10253:2016; format: in vivo; settings: read-out: ErC50
Summary of the method: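 Test concentrations were measured analytically at 0 and 72 h. Endpoints were expressed on the geometric mean of the measured concentrations. An EC50 was also predicted from the initially measured concentrations.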

[7] = Metabolism of 14C-EQ in liver slices; format: in vitro ADME, rat, laying hen and goat; settings: 10 and 100 µM, 37°C, 2 h
Risk characterisation = experiment: Risk characterisation
Summary of the method: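 For each compartment, a PNEC was derived by dividing the NOEC (or EC10 where indicated) by an assessment factor. Risk was expressed as the PEC/PNEC ratio.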

cattle for fattening = experiment: Tolerance study in cattle for fattening; format: in vivo, male Holstein calves
[8] = Forced degradation of EQ in compound feed; format: physicochemical
Pisum sativum (pea) = experiment: Seedling emergence and seedling growth test, OECD 208; format: in vivo; settings: 21 days
Summary of the method: (§1)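 Soil was spiked with the test compound; measured concentrations were checked against nominal. From 50% emergence in controls, emergence, survival and visible phytotoxicity were recorded weekly for 21 days. At the end, emergence, survival, shoot fresh weight and visible damage were recorded. Effect concentrations were derived from dose–response curves.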

Avena sativa (oat) = experiment: as above; format: in vivo
Summary of the method: as §1

[9] = Residues of EQ and metabolites/TPs in piglet tissues; format: in vivo; settings: piglets
laying hens = experiment: Tolerance study in laying hens; format: in vivo, HyLine Brown layers; settings: 50 mg ethoxyquin/kg feed
[10] = Stability of EQ in a vitamin/mineral premixture; format: physicochemical; settings: premixture with 5% EQ
terrestrial plants = experiment: Seedling emergence and seedling growth test, OECD 208, three plant species; format: in vivo, Avena sativa, Brassica napus, Pisum sativum
Summary of the method: as §1

weaned piglets = experiment: Tolerance study in weaned piglets; format: in vivo
Summary of the method: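 128 piglets (Pietrain × crossbred, both sexes) entered the study at 28 days old and 8.1 kg. They were housed four per pen (two males, two females) in 32 pens and acclimatised for 6 days. Four mash diets were fed: 0, 50, 150 or 300 mg/kg feed, with eight replicate pens per diet.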

[11] = control feed (0 mg EQ/kg), 42 days, mean ± SD, LOQs as above

## CCOc1ccc2c(c1)C(C)=CC(C)(C)N2 [EQ, 6‐ethoxy‐1,2‐dihydro‐2,2,4‐trimethylquinoline]
[1]; 25–30°C, 55–65% RH, EQ = 50 mg EQ/kg feed (EQ50)
  loss of EQ content in feed after 3 months: approximately 40%
[1]; Panel's overall conclusion
  range in which considered an efficacious antioxidant in feed: 25–50 mg/kg complete feed
Adsorption coefficient
  Koc (used for Phase II exposure assessment): 331 L/kg
Adsorption coefficient; pH 2.5
  Log Koc: 1.55
  estimated Koc: 35
Adsorption coefficient; pH 6.5
  Log Koc: 2.52
  estimated Koc: 331
[2]; 25 mg EQ/kg feed (EQ25)
  EQ content after 3 months of storage: completely disappeared
  peroxide value after manufacturing: 0.89 meq O2/kg fat
  peroxide value after 3 months of storage: approx. 23.8
[2]; 50 mg EQ/kg feed (EQ50)
  peroxide value after manufacturing: 1.36 meq O2/kg fat
  reduction of EQ after 3 months of storage: approx. 80%
  peroxide value after 3 months of storage: ~13.6
Eisenia andrei
  LC50 (mortality): 693 mg test item/kg soil DW
  NOEC for biomass: ≥ 556 mg test item/kg soil DW
  NOEC for mortality: 556 mg test item/kg soil DW
  NOEC for reproduction: 171 mg test item/kg soil DW
[3]; 25 mg ethoxyquin/kg feed (EQ25)
  protection factor: 1.50
[3]; 50 mg ethoxyquin/kg feed (EQ50)
  protection factor: 1.78
Dairy cows
  effect on performance parameters: had no influence on the performance parameters
[4]; kidney, residue in kidney, highest value, cattle, 50 mg EQ/kg complete feed for 42 days, LOQs 1.5–2 µg EQ, EQDM, metabolite A/kg, 0.5–1 µg EQI, DHEQ/kg
  concentration at 42 days: 19.9 ng/g
[4]; liver
  concentration at 42 days: 34 ng/g
[4]; cattle, 50 mg EQ/kg complete feed for 42 days
  residue in muscle, highest value: ˂ LOQ
[4]; cattle, control (0 mg EQ/kg feed), 42 days
  residue in muscle, highest value: ˂ LOQ
[5]
  residue in eggs: ˂ LOQ^( ^d ^)
[6]
  EC50: 3.3 µg/mL (≈ 15.2 µM)
[7]
  extent of metabolism: metabolised extensively
[7]; irrespective of origin
  number of metabolites identified: 17
Risk characterisation
  PEC/PNEC, fish farmed in land-based systems: 0.10
  PEC/PNEC, freshwater sediment: 0.02
  PEC/PNEC, marine sediment: 1,550
  PEC/PNEC, terrestrial compartment (earthworm): 0.03
Risk characterisation; AF 10
  PNEC, freshwater sediment: 12,500 μg/kg
  PNEC, terrestrial compartment (earthworm): 17,100 μg/kg
Risk characterisation; AF 50
  PNEC, freshwater compartment: 1.2 µg/L
Risk characterisation; EQ used in terrestrial animals
  PEC/PNEC, freshwater compartment: 5
Risk characterisation; equilibrium partitioning approach, AF 1,000
  PNECsed, marine sediment: 70.8 µg/kg
Cattle for fattening; 50 mg ethoxyquin/kg feed
  margin of safety: 10
Cattle for fattening; 1× (50 mg/kg feed), 42 days
  gamma-glutamyl transpeptidase: 22.4 µ/L
  platelet count: 452000 µL⁻¹
Cattle for fattening; 3× (150 mg/kg feed), 42 days
  platelet count: 394000 µL⁻¹
Cattle for fattening; 10× (500 mg/kg feed), 42 days, p = 0.01 to the control
  platelet count: 264000 µL⁻¹
[8]; H2O2
  share of the lost EQ identified as DMEQ, EQI and EQDM: around 56%
[8]; H2O2, after 4 h
  EQ oxidised: 83%
[8]; H2O2, spontaneously
  EQ oxidised: 75%
Pisum sativum (pea)
  EC50, shoot fresh weight: 181.3 mg/kg
Avena sativa (oat); 21 days
  EC50, shoot fresh weight: 242.2 mg/kg
Avena sativa (oat); up to 1,000 mg test item/kg soil DW
  effects on seedling emergence and survival of emerged seedlings: No adverse effects
[9]; control feed (0 mg EQ/kg), 42 days, mean ± SD, LOQs 1.5 to 2 µg EQ, EQDM, metabolite A/kg, 0.5 µg EQI/kg
  residue in kidney: ˂ LOQ^( ^b ^)
[9]; [11]
  residue in muscle: ˂ LOQ
  residue in subcutaneous fat: ˂ LOQ
[9]; feed with 50 mg EQ/kg for 42 days, LOQs 1.5 to 2 µg EQ, EQDM, metabolite A/kg, 0.5 µg EQI/kg
  residue in muscle: ˂ LOQ
Laying hens
  margin of safety: 10 ×
[10]; 90 days at 25°C, 60% RH
  EQ disappeared: About 50%
[10]; at 40°C
  time to a similar (about 50%) decline of EQ: 8 days
Terrestrial plants; all species tested
  concentration with statistically significant effects on shoot fresh weight: 111 mg test item/kg soil DW
Terrestrial plants; lowest calculated, 21 days
  EC10: 55.8 mg test item/kg soil DW
Terrestrial plants; shoot fresh weight, 21 days
  lowest calculated EC50: 155 mg test item/kg soil DW
Weaned piglets; 50, 150 or 300 mg/kg feed, 42 days
  zootechnical parameters: not different from those of the control group
Weaned piglets; maximum use level 50 mg ethoxyquin/kg feed
  margin of safety: at least six
